# Data as given in ChEMBL document CHEMBL1140764, “Chromen-based TNF-alpha converting enzyme (TACE) inhibitors: design, synthesis, and biological evaluation” (Bioorg Med Chem, 2008).
# Tests used:
# [1] = molecular target: 72 kDa type IV collagenase (Homo sapiens, UniProt P08253); experiment: Inhibition of human recombinant MMP2
# Outline: (§1)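 Recombinant human MMP-2 or MMP-9 catalytic domain with fluorogenic quenched peptide Mca-Pro-Leu-Gly-Leu-Dpa-Ala-Arg-NH2. Cleavage releases Mca. Fluorescence read at excitation 324, emission 420, and the rate of emission change is taken as enzyme activity. IC50 values are means of three experiments.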
# RAW264.7 [2] = experiment: Inhibition of NO production in mouse RAW264.7 cells at 10 uM after 24 hrs by ELISA; format: functional, cell-based; settings: in the assay text read “by Griess assay” for “by ELISA”
# Outline: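 RAW264.7 cells cultured with inhibitors for 24 h. NO2- accumulation in medium taken as NO output: supernatant mixed 1:1 with Griess reagent (1% sulfanilamide, 0.1% naphthylethylenediamine dihydrochloride, 2% phosphoric acid), 10 min at room temperature, absorbance at 540 nm against a NaNO2 standard curve. Single concentration 10 μM. Means of three experiments.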
# [3] = molecular target: Disintegrin and metalloproteinase domain-containing protein 17 (Homo sapiens, UniProt P78536); experiment: Inhibition of human TACE
# Chain of Disintegrin and metalloproteinase domain-containing protein 17 (P78536 whole entry, the tested form may be a part): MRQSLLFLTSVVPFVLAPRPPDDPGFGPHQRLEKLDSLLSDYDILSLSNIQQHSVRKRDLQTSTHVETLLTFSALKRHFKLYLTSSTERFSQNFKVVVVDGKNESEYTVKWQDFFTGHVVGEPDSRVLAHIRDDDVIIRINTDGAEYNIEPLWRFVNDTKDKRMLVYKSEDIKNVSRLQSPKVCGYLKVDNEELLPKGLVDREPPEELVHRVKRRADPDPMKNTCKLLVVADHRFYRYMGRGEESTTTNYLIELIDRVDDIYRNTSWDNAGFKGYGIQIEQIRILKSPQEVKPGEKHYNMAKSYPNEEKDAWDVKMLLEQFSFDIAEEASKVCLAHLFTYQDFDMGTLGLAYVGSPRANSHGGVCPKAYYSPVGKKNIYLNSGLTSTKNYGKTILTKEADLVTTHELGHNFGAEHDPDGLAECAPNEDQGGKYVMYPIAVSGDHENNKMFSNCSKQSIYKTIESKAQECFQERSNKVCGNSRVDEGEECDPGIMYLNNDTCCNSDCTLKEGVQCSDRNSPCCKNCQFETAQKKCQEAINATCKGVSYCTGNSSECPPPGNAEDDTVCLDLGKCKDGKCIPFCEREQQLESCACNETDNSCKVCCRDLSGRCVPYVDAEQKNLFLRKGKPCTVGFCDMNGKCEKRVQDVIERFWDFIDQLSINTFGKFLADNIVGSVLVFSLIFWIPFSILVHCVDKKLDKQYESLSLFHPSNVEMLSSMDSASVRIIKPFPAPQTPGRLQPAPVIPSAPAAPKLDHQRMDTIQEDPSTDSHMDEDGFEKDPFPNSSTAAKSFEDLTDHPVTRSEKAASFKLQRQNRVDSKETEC
# [4] = molecular target: Matrix metalloproteinase-9 (Homo sapiens, UniProt P14780); experiment: Inhibition of human recombinant MMP9; outline: as §1
# Chain of Matrix metalloproteinase-9 (P14780 whole entry): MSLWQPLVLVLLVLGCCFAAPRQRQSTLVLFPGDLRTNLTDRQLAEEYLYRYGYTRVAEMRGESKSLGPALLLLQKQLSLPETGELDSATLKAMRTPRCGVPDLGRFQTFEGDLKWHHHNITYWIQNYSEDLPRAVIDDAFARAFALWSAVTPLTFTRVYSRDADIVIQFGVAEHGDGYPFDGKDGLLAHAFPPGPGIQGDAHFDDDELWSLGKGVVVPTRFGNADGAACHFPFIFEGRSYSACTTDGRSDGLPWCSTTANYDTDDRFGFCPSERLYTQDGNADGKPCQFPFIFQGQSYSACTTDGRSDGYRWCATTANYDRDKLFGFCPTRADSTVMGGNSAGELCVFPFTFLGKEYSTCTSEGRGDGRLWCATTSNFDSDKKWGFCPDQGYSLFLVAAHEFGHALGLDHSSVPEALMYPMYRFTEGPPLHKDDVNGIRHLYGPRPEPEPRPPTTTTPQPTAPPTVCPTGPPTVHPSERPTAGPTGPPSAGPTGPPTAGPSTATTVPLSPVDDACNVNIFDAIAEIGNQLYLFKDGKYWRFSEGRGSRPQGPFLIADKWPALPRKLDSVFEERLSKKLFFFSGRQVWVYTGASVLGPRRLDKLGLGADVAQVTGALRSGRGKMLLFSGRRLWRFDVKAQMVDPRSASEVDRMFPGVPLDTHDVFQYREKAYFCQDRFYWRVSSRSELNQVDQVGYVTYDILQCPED
# RAW264.7 [5] = experiment: Inhibition of TNFalpha production in mouse RAW264.7 cells after 24 hrs by ELISA; format: functional, cell-based; settings: RAW264.7, 24 h
# Outline: (§2)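 RAW264.7 cells cultured with inhibitors for 24 h. Secreted TNF-α in culture supernatant quantified by ELISA following the kit instructions. IC50 values are means of three experiments; line 3 is the single-concentration 10 μM result.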
# RAW264.7 [6] = experiment: Inhibition of TNFalpha production in mouse RAW264.7 cells at 10 uM after 24 hrs by ELISA; format: functional, cell-based; outline: as §2
# Chain of 72 kDa type IV collagenase (P08253 whole entry, the tested form may be a part): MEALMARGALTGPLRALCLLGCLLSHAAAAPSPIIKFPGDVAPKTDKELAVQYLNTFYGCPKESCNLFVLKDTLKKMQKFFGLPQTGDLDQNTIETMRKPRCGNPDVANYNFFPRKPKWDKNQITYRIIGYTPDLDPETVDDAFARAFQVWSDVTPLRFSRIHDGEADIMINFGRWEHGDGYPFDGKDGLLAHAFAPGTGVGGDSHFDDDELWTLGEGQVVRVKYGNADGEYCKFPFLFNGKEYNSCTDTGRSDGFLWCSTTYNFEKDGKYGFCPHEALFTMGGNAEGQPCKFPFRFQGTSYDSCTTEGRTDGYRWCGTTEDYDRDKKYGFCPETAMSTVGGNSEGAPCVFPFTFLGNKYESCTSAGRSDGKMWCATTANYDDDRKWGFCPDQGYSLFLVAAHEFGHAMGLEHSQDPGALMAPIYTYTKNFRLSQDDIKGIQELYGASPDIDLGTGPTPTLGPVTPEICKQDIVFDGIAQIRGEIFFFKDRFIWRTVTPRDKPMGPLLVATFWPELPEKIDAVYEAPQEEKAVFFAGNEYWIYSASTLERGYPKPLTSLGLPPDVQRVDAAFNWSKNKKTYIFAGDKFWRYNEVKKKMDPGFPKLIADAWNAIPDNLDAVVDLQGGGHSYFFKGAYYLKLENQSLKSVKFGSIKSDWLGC
Structure (SMILES),IC50 [1],IC50 (RAW264.7 [2]),IC50 [3],IC50 [4],IC50 (RAW264.7 [5]),IC50 (RAW264.7 [6])
Cc1ccc2oc(=O)c(CC(C)C(=O)NO)cc2c1 (configuration not stated),1.04 µM,Not Active,0.003 µM,> 10 µM,0.32 µM,–
COc1ccc2oc(=O)c(CCC(=O)NO)cc2c1,0.59 µM,Not Active,0.11 µM,5.66 µM,2.21 µM,–
C/C=C/C=C\C=C1\C=C(CCC(=O)NO)C(=O)OC1,0.006 µM,Not Active,0.028 µM,0.023 µM,8.8 µM,–
Cc1ccc2oc(=O)c(CCC(=O)NO)cc2c1,0.23 µM,Not Active,0.06 µM,3.05 µM,1.3 µM,–
O=C(CCc1cc2ccccc2oc1=O)NO,0.2 µM,Not Active,0.15 µM,1.41 µM,5.64 µM,–
CC(C)(C)c1ccc2oc(=O)c(CCC(=O)NO)cc2c1,–,Not Active,12.4 µM,–,–,Not Active
O=C(CCc1cc2cc(Br)ccc2oc1=O)NO,0.86 µM,Not Active,0.84 µM,24.5 µM,13 µM,–
C=CCC(Cc1cc2cc(C)ccc2oc1=O)C(=O)NO (configuration not stated),–,Not Active,0.03 µM,–,0.52 µM,–
COc1ccc2oc(=O)c(CC(C)C(=O)NO)cc2c1 (configuration not stated),–,Not Active,0.036 µM,–,0.22 µM,–
O=C(CCc1cc2cc(Cl)ccc2oc1=O)NO,1.47 µM,Not Active,0.55 µM,16.4 µM,25.6 µM,–
Cc1ccc2oc(=O)c(CC(Cc3ccccc3)C(=O)NO)cc2c1 (configuration not stated),–,Not Active,0.005 µM,–,0.54 µM,–
